In general, inhibition in vivo refers to the drop in the measured response relative to a control, in per cent. One may read the IC50 as the concentration at which inhibition is half-maximal. As a reminder, the inhibition is the drop in the measured response relative to a control, in per cent. The half-life is how long it takes for the measured level to halve.

The subject of data set [1] is Mus musculus. Kind of data set: AUClast in CD-1 (ICR) mouse at 1 mg/kg, iv. It is filed as ADME, organism-based. Also on record: dose 1 mg/kg, route intravenous, time 0 - last. The settings on record: in vivo.
Data set [2] has as its system MDA-MB-231. Nature of the data set: Antitumor activity against human MDA-MB-231 cells xenografted in nude mouse assessed as tumor growth inhibition at 50 mg/kg, bid administered for 21 days relative to control. It is filed as functional. The conditions noted are these: MDA-MB-231, 504 h. The essentials: (§1)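 MDA-MB-231 xenografts in nude mice, treatment started at median tumor volume 108 mm3. Oral gavage of 50 mg/kg twice daily (100 mg/kg/day) for 21 days versus vehicle cohort, 9 animals per cohort. Median tumor volume followed over time. Mean body weight monitored through the treatment period.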
In general terms: A xenograft is tissue or cells of one species grown in another, often human tumour cells in immunodeficient mice.

The test system of data set [3] is Mus musculus. Nature of the data set: Toxicity in nude mouse xenografted with human MDA-MB-231 cells assessed as reduction in body weight at 50 mg/kg, bid administered for 21 days measured during the treatment period. Type of data set: organism-based. The arrangement: scale not given: the % may be the effect or the level left. The settings on record: in vivo, 504 h. The method in brief: as §1

Data set [4] concerns HUVEC. Nature of the data set: Antiangiogenic activity in HUVEC assessed as inhibition of VEGF-A-induced angiogenic sprouting by spheroid-based sprouting assay. The conditions noted are these: Homo sapiens.
The target in data set [5] is T1, Ephrin type-B receptor 4 (Homo sapiens, UniProt P54760).
T1 sequence (P54760 whole entry): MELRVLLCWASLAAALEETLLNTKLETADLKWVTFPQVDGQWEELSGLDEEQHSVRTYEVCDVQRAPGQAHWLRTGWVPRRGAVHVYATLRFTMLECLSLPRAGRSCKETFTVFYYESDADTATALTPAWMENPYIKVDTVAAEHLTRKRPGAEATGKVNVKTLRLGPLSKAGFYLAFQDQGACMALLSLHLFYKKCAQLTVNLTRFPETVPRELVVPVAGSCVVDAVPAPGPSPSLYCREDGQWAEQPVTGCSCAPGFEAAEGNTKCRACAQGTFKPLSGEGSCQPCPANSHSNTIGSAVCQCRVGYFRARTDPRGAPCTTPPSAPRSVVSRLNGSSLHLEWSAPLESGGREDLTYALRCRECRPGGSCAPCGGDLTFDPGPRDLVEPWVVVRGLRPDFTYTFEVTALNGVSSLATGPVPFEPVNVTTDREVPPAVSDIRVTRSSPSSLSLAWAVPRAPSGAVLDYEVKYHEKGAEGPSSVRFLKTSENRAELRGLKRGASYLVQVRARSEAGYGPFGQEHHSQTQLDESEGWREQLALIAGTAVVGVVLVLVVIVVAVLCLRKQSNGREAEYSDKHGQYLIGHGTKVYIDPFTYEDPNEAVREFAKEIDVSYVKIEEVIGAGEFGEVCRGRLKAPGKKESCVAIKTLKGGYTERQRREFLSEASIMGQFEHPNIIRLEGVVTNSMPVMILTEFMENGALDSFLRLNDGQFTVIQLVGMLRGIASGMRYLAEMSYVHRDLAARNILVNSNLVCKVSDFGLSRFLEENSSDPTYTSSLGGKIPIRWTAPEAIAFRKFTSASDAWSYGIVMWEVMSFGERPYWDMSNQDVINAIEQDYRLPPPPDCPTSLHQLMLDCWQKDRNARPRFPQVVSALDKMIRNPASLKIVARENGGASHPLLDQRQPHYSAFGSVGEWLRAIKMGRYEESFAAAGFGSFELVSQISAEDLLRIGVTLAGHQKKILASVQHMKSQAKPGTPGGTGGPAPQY
Kind of data set: Inhibition of N-terminal GST-fused His6-tagged human recombinant EphB4. The essentials:
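EphB4 FRET enzymatic assay measuring inhibition of phosphorylation of a synthetic substrate, with ATP at Km.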

Data set [6] relates to HUVEC. Nature of the data set: Antiangiogenic activity in HUVEC assessed as reduction in number of loops after 15 hrs by matrigel assay. The settings on record: Homo sapiens. It is filed as functional, cell-based. The essentials:
(§2)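 HUVEC seeded on Matrigel and incubated with compound for 15 h. Tube length, total branching points and total loops quantified against untreated control cells. Dose-response curves used to derive IC50 for each read-out. Measurements done at least in triplicate, SEM shown.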

In data set [7] the test system is HUVEC. Kind of data set: Antiangiogenic activity in HUVEC assessed as reduction in branching points after 15 hrs by matrigel assay. Type of data set: functional, cell-based. The conditions noted are these: Homo sapiens. The essentials: as §2
Data set [8] has as its system HUVEC. Nature of the data set: Antiangiogenic activity in HUVEC assessed as reduction in branching points at 1 uM after 15 hrs by matrigel assay. Type of data set: functional. The settings on record: Homo sapiens.
The subject of data set [9] is HUVEC. Nature of the data set: Antiangiogenic activity in HUVEC assessed as reduction in number of loops at 1 uM after 15 hrs by matrigel assay. The conditions noted are these: Homo sapiens. Type of data set: functional.
In data set [10] the test system is HUVEC. Kind of data set: Antiangiogenic activity in HUVEC assessed as reduction in tube length after 15 hrs by matrigel assay. It is filed as functional, cell-based. The settings on record: Homo sapiens. The method in brief:
as §2

Data set [11] can be described thus: Half life in human liver microsomes at 0.1 uM up to 60 mins by HPLC-MS/MS analysis. A general note: Liver microsomes are a subcellular fraction often used to study metabolism.

In data set [1], `Cc1ccc(O)cc1-n1c(N)c(C(N)=O)c2nc3ccccc3nc21` registered an AUClast of 39 ng·h/mL. In addition, the inhibition in vivo at 50 mg/kg in data set [2] is 80%. Also, the Activity result in [3] is reported as “<= 16%”. Also, in data set [4], the IC50 was determined as 1500 nM.

Take `COc1cccc(-n2c(N)c(C(N)=O)c3nc4ccccc4nc32)c1`: the 50% inhibitory concentration (IC50) in data set [5] was 300 nM.

As for `COc1ccccc1-n1c(-c2ccc(O)cc2C)cn2c3c(=O)[nH]c(=O)n(C)c3nc12`, the results for the IC50 in data set [6], in [7] and in [10] were 71 nM, 191 nM and 1700 nM, respectively. Also, the values for the inhibition at 1 µM in [8] and in [9] were 87% and 97%, respectively.

`CC(C)NCC(O)COc1cccc2ccccc12` (stereo unspecified) [PROPRANOLOL]: the half-life at 1 h, 0.1 µM in data set [11] was > 1 h.

For the origin of these results see ChEMBL document CHEMBL3774351, “Three stories on Eph kinase inhibitors: From in silico discovery to in vivo validation” (Eur J Med Chem, 2016).
